This note sets out measurements from ChEMBL document CHEMBL1129387, “Synthesis and biological activity of 1 alpha, 25-dihydroxy-18-norvitamin D3 and 1 alpha, 25-dihydroxy-18,19-dinorvitamin D3” (1996).

For assay [1], the species on record is Rattus norvegicus. As to the kind of experiment: Support of Intestinal Calcium Transport mobilization response of Vitamin D-Deficient Rats on a low-calcium diet(amount 130 pmol). The class given is functional. An outline of the steps: (§1)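 Vitamin D-deficient weanling male rats kept on a 0.02% Ca diet. Compound given intraperitoneally daily for 7 days in 0.1 mL of 95:5 propylene glycol/ethanol; controls got vehicle. Killed 24 h after the last dose. Intestinal Ca transport by everted sac (proximal 10 cm), reported as S/M ratio. At least 5 rats/group; mean ± SEM; Student's t-test.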

The species entered for assay [2] is Rattus norvegicus. The assay is described as follows: Support of Serum Calcium Transport mobilization response of Vitamin D-Deficient Rats on a low-calcium diet(amount 130 pmol). It is filed as functional, organism-based. An outline of the steps:
(§2)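 Weanling male rats deficient in vitamin D, held on a low-calcium (0.02% Ca) diet, dosed intraperitoneally each day for 7 days in 0.1 mL of 95:5 propylene glycol/ethanol, with vehicle controls. Serum calcium was measured by automatic titrator 24 h after the last dose as the index of bone calcium mobilization. At least 5 rats/group; mean ± SEM; Student's t-test.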

The species named for assay [3] is Rattus norvegicus. The assay is described as follows: Support of Intestinal Calcium Transport mobilization response of Vitamin D-Deficient Rats on a low-calcium diet(amount 1000 pmol). It is filed as functional. An outline of the steps: as §1
For assay [4], the species on record is Rattus norvegicus. The assay is described as follows: Support of Intestinal Calcium Transport mobilization response of Vitamin D-Deficient Rats on a low-calcium diet(amount 260 pmol). It is filed as functional. An outline of the steps:
as §1

The species named for assay [5] is Rattus norvegicus. As to the kind of experiment: Support of Serum Calcium Transport mobilization response of Vitamin D-Deficient Rats on a low-calcium diet(amount 260 pmol). The class given is functional, organism-based. An outline of the steps:
as §2

For assay [6], the species on record is Rattus norvegicus. As to the kind of experiment: Support of Serum Calcium Transport mobilization response of Vitamin D-Deficient Rats on a low-calcium diet(amount 1000 pmol). It is filed as functional, organism-based. An outline of the steps: as §2
Assay [7] is filed under the species Rattus norvegicus. As to the kind of experiment: Support of Serum Calcium Transport mobilization response of Vitamin D-Deficient Rats on a low-calcium diet(amount 500 pmol). The class given is functional, organism-based. An outline of the steps:
as §2

Assay [8] is filed under the species Rattus norvegicus. The assay is described as follows: Support of Intestinal Calcium Transport mobilization response of Vitamin D-Deficient Rats on a low-calcium diet(amount 500 pmol). It is filed as functional. An outline of the steps: as §1
Assay [9] deals with Rattus norvegicus. As to the kind of experiment: Intestinal Calcium Transport mobilization response of Vitamin D-Deficient Rats to a single Intravenous Injection of D3 (amount 260 pmol). It is filed as functional. An outline of the steps:
(§3)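 Vitamin D-deficient weanling male rats, 3 weeks on a 0.47% Ca diet then 1 week on 0.02% Ca. A single intravenous dose was given in 0.1 mL of 95:5 propylene glycol/ethanol, with vehicle controls. After 24 h, the proximal 10 cm of intestine was taken for everted-sac calcium transport, expressed as serosal:mucosal (S/M) Ca ratio. At least 5 rats/group; mean ± SEM.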

Assay [10] is filed under the species Rattus norvegicus. As to the kind of experiment: Serum Calcium Transport mobilization response of Vitamin D-Deficient Rats on a low-calcium diet(amount 500 pmol). It is filed as functional, organism-based. An outline of the steps: as §2
Assay [11] has as its system Rattus norvegicus. The assay is described as follows: Bone Calcium mobilization response of Vitamin D-Deficient Rats to a single Intravenous Injection of (amount 260 pmol). The class given is functional, organism-based. An outline of the steps: (§4)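 Vitamin D-deficient weanling male rats, 3 weeks on a 0.47% Ca diet then 1 week on 0.02% Ca. A single intravenous dose was given in 0.1 mL of 95:5 propylene glycol/ethanol, with vehicle controls. Serum calcium was measured by automatic titrator 24 h after dosing. The rise in serum Ca on the low-Ca diet is taken as bone calcium mobilization. At least 5 rats/group; mean ± SEM.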

The species named for assay [12] is Rattus norvegicus. The assay is described as follows: Intestinal Calcium Transport mobilization response of Vitamin D-Deficient Rats on a low-calcium diet(amount 500 pmol). The class given is functional. An outline of the steps:
as §1

For assay [13], the species on record is Rattus norvegicus. The assay is described as follows: Support of Intestinal Calcium Transport mobilization response of Vitamin D-Deficient Rats on a low-calcium diet(amount 650 pmol). It is filed as functional. An outline of the steps: as §1
For assay [14], the species on record is Rattus norvegicus. The assay is described as follows: Support of Serum Calcium Transport mobilization response of Vitamin D-Deficient Rats on a low-calcium diet(amount 650 pmol). It is filed as functional, organism-based. An outline of the steps: as §2
For assay [15], the system named is Rattus norvegicus. As to the kind of experiment: Intestinal Calcium Transport mobilization response of Vitamin D-Deficient Rats to a single Intravenous Injection amount 260 pmol). The class given is functional. An outline of the steps:
as §3

Assay [16] concerns Rattus norvegicus. The assay is described as follows: Bone Calcium mobilization response of Vitamin D-Deficient Rats to a single Intravenous Injection (amount 260 pmol). The class given is functional, organism-based. An outline of the steps:
as §4

The species named for assay [17] is Rattus norvegicus. The assay is described as follows: Support of Intestinal Calcium Transport mobilization response of Vitamin D-Deficient Rats on a low-calcium diet(amount 1300 pmol). It is filed as functional. An outline of the steps:
as §1

The species entered for assay [18] is Rattus norvegicus. The assay is described as follows: Support of Serum Calcium Transport mobilization response of Vitamin D-Deficient Rats on a low-calcium diet(amount 1300 pmol). The class given is functional, organism-based. An outline of the steps:
as §2

Values joined by “and” are separate entries in the source; they are usually repeats but may differ in a detail not shown here. Equal entries are not always repeated.

For `C[C@H](CCCC(C)(C)O)C1CC[C@H]2/C(=C/C=C3C[C@@H](O)C[C@H](O)C3)CCC[C@H]12` (some centres undefined), the “Ca2+ transport” value in assay [1] stood at 3.7; in assay [3], 6.9; in assay [4] it was 4.8; in assay [8], 6.2. Further, the Serum Ca2+ was determined as 4.8 in assay [2], 4.9 in assay [5], 5.5 in assay [6] and 5.6 in assay [7].

For the compound `C=C1/C(=C\C=C2/CCC[C@]3(C)[C@@H]([C@H](C)CCCC(C)(C)O)CC[C@@H]23)C[C@@H](O)C[C@@H]1O` [CALCITRIOL], the “Ca2+ transport” value stood at 6.8 in assay [1], 7.6 in [4], 5 in assay [9] and 5.7 in [12]. Besides, the Serum Ca2+ was 5.8 in [2]; 5.4 and 7.1 in assay [5]; 5.5 in [10]; 4.8 in [11].

For the compound `C=C1/C(=C\C=C2/CCC[C@@H]3C([C@H](C)CCCC(C)(C)O)CC[C@@H]23)C[C@@H](O)C[C@@H]1O` (some centres undefined), the “Ca2+ transport” value in assay [13] was found to be 5.4; in assay [15], 3.9; in assay [17] it was 5.5; in [12], 4.1. For the same compound, the Serum Ca2+ was 5.2 in assay [14], 5.1 in [10], 4.4 in assay [16] and 5.6 in [18].
